From ChEMBL document CHEMBL4689842, “EUbOPEN Chemogenomics Library wave 1” (2021)

System: U2OS
Experiment: Multiplex assay against U2OS
Format: toxicity, cell-based
Conditions: human
How it was run: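 Live cells were stained at seeding with Hoechst33342, BioTracker Green Microtubule Cytoskeleton Dye, MitoTracker Red and Annexin V Alexa Fluor 680, then imaged on a CQ1 microscope at 37°C and 5% CO2 after compound addition. CellPathfinder machine-learning gating split cells into Hoechst high-intensity objects or normal cells. Normal cells were split into healthy, pyknosed or fragmented nuclei, and pyknosed cells into mitotic or apoptotic. Tubulin, mitochondrial-mass and membrane-permeability phenotypes are per cents of healthy-nucleus cells.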

[1] = 12 h, 1 µM, compound concentration 1 uM, replicate 1
[2] = 12 h, 1 µM, compound concentration 1 uM, replicate 2
[3] = 12 h, 10 µM, compound concentration 10 uM, replicate 1
[4] = 12 h, 10 µM, compound concentration 10 uM, replicate 2
[5] = 24 h, 1 µM, compound concentration 1 uM, replicate 1
[6] = 24 h, 1 µM, compound concentration 1 uM, replicate 2
[7] = 24 h, 10 µM, compound concentration 10 uM, replicate 1
[8] = 24 h, 10 µM, compound concentration 10 uM, replicate 2
[9] = 48 h, 1 µM, compound concentration 1 uM, replicate 1
[10] = 48 h, 1 µM, compound concentration 1 uM, replicate 2
[11] = 48 h, 10 µM, compound concentration 10 uM, replicate 1
[12] = 48 h, 10 µM, compound concentration 10 uM, replicate 2

O=C(c1cc2c(cc1F)OC(c1ccc(F)cc1)(c1ccc(Cl)cc1Cl)O2)N1CCOCC1 (stereo not given)
Population Apoptotic (%) [1]: 57% | Population Fragmented Nuclei (%) [1]: 19% | Population Healthy Nuclei (%) [1]: 67% | Population Hoechst High Intensity Objects (%) [1]: 10% | Population Membrane Permeable-Phenotype (%) [1]: 7% | Population Mitochondria Different-Phenotype (%) [1]: 17% | Population Mitotic Cells (%) [1]: 42% | Population Normal (%) [1]: 89% | Population Pyknosed Nuclei (%) [1]: 13% | Total Cell Count [1]: 120 | Population Apoptotic (%) [2]: 50% | Population Fragmented Nuclei (%) [2]: 18% | Population Healthy Nuclei (%) [2]: 68% | Population Hoechst High Intensity Objects (%) [2]: 7% | Population Membrane Permeable-Phenotype (%) [2]: 9% | Population Mitochondria Different-Phenotype (%) [2]: 12% | Population Mitotic Cells (%) [2]: 50% | Population Normal (%) [2]: 92% | Population Pyknosed Nuclei (%) [2]: 12% | Population Tubulin-Different-Phenotype (%) [2]: 15% | Total Cell Count [2]: 78 | Population Apoptotic (%) [3]: 50% | Population Healthy Nuclei (%) [3]: 67% | Population Hoechst High Intensity Objects (%) [3]: 8% | Population Membrane Permeable-Phenotype (%) [3]: 46% | Population Mitotic Cells (%) [3]: 50% | Population Normal (%) [3]: 91% | Population Pyknosed Nuclei (%) [3]: 21% | Total Cell Count [3]: 116 | Population Apoptotic (%) [4]: 71% | Population Fragmented Nuclei (%) [4]: 10% | Population Healthy Nuclei (%) [4]: 78% | Population Hoechst High Intensity Objects (%) [4]: 4% | Population Membrane Permeable-Phenotype (%) [4]: 47% | Population Mitochondria Different-Phenotype (%) [4]: 96% | Population Mitotic Cells (%) [4]: 28% | Population Normal (%) [4]: 95% | Population Pyknosed Nuclei (%) [4]: 10% | Population Tubulin-Different-Phenotype (%) [4]: 100% | Total Cell Count [4]: 52 | Population Apoptotic (%) [5]: 44% | Population Fragmented Nuclei (%) [5]: 17% | Population Healthy Nuclei (%) [5]: 68% | Population Hoechst High Intensity Objects (%) [5]: 7% | Population Membrane Permeable-Phenotype (%) [5]: 5% | Population Mitochondria Different-Phenotype (%) [5]: 14% | Population Mitotic Cells (%) [5]: 55% | Population Normal (%) [5]: 92% | Population Pyknosed Nuclei (%) [5]: 14% | Population Tubulin-Different-Phenotype (%) [5]: 12% | Total Cell Count [5]: 130 | Population Apoptotic (%) [6]: 33% | Population Fragmented Nuclei (%) [6]: 5% | Population Healthy Nuclei (%) [6]: 88% | Population Hoechst High Intensity Objects (%) [6]: 10% | Population Membrane Permeable-Phenotype (%) [6]: 10% | Population Mitochondria Different-Phenotype (%) [6]: 15% | Population Mitotic Cells (%) [6]: 66% | Population Normal (%) [6]: 89% | Population Pyknosed Nuclei (%) [6]: 5% | Population Tubulin-Different-Phenotype (%) [6]: 21% | Total Cell Count [6]: 85 | Population Apoptotic (%) [7]: 67% | Population Fragmented Nuclei (%) [7]: 16% | Population Healthy Nuclei (%) [7]: 55% | Population Hoechst High Intensity Objects (%) [7]: 8% | Population Membrane Permeable-Phenotype (%) [7]: 48% | Population Mitochondria Different-Phenotype (%) [7]: 98% | Population Mitotic Cells (%) [7]: 32% | Population Normal (%) [7]: 91% | Population Pyknosed Nuclei (%) [7]: 28% | Population Tubulin-Different-Phenotype (%) [7]: 100% | Total Cell Count [7]: 137 | Population Apoptotic (%) [8]: 66% | Population Fragmented Nuclei (%) [8]: 8% | Population Healthy Nuclei (%) [8]: 62% | Population Hoechst High Intensity Objects (%) [8]: 6% | Population Membrane Permeable-Phenotype (%) [8]: 64% | Population Mitochondria Different-Phenotype (%) [8]: 100% | Population Mitotic Cells (%) [8]: 33% | Population Normal (%) [8]: 93% | Population Pyknosed Nuclei (%) [8]: 29% | Total Cell Count [8]: 58 | Population Apoptotic (%) [9]: 62% | Population Fragmented Nuclei (%) [9]: 14% | Population Healthy Nuclei (%) [9]: 75% | Population Hoechst High Intensity Objects (%) [9]: 7% | Population Membrane Permeable-Phenotype (%) [9]: 4% | Population Mitochondria Different-Phenotype (%) [9]: 11% | Population Mitotic Cells (%) [9]: 37% | Population Normal (%) [9]: 92% | Population Pyknosed Nuclei (%) [9]: 9% | Population Tubulin-Different-Phenotype (%) [9]: 9% | Total Cell Count [9]: 127 | Population Apoptotic (%) [10]: 60% | Population Fragmented Nuclei (%) [10]: 8% | Population Healthy Nuclei (%) [10]: 84% | Population Hoechst High Intensity Objects (%) [10]: 4% | Population Membrane Permeable-Phenotype (%) [10]: 6% | Population Mitochondria Different-Phenotype (%) [10]: 13% | Population Mitotic Cells (%) [10]: 40% | Population Normal (%) [10]: 96% | Population Pyknosed Nuclei (%) [10]: 6% | Population Tubulin-Different-Phenotype (%) [10]: 16% | Total Cell Count [10]: 78 | Population Apoptotic (%) [11]: 57% | Population Fragmented Nuclei (%) [11]: 20% | Population Healthy Nuclei (%) [11]: 44% | Population Hoechst High Intensity Objects (%) [11]: 14% | Population Membrane Permeable-Phenotype (%) [11]: 65% | Population Mitochondria Different-Phenotype (%) [11]: 93% | Population Mitotic Cells (%) [11]: 42% | Population Normal (%) [11]: 85% | Population Pyknosed Nuclei (%) [11]: 34% | Population Tubulin-Different-Phenotype (%) [11]: 100% | Total Cell Count [11]: 179 | Population Apoptotic (%) [12]: 71% | Population Fragmented Nuclei (%) [12]: 17% | Population Healthy Nuclei (%) [12]: 50% | Population Hoechst High Intensity Objects (%) [12]: 8% | Population Membrane Permeable-Phenotype (%) [12]: 76% | Population Mitochondria Different-Phenotype (%) [12]: 100% | Population Mitotic Cells (%) [12]: 28% | Population Normal (%) [12]: 91% | Population Pyknosed Nuclei (%) [12]: 31% | Total Cell Count [12]: 75

CC(C)(C)NC[C@H](O)COc1nsnc1N1CCOCC1 [TIMOLOL]
Population Apoptotic (%) [1]: 77% | Population Fragmented Nuclei (%) [1]: 12% | Population Healthy Nuclei (%) [1]: 80% | Population Hoechst High Intensity Objects (%) [1]: 7% | Population Membrane Permeable-Phenotype (%) [1]: 4% | Population Mitochondria Different-Phenotype (%) [1]: 9% | Population Mitotic Cells (%) [1]: 22% | Population Pyknosed Nuclei (%) [1]: 7% | Population Tubulin-Different-Phenotype (%) [1]: 8% | Population Apoptotic (%) [2]: 100% | Population Fragmented Nuclei (%) [2]: 5% | Population Healthy Nuclei (%) [2]: 88% | Population Hoechst High Intensity Objects (%) [2]: 8% | Population Membrane Permeable-Phenotype (%) [2]: 8% | Population Mitochondria Different-Phenotype (%) [2]: 11% | Population Mitotic Cells (%) [2]: 0% | Population Normal (%) [2]: 92% | Population Pyknosed Nuclei (%) [2]: 5% | Population Tubulin-Different-Phenotype (%) [2]: 18% | Population Apoptotic (%) [3]: 30% | Population Fragmented Nuclei (%) [3]: 8% | Population Healthy Nuclei (%) [3]: 77% | Population Hoechst High Intensity Objects (%) [3]: 6% | Population Membrane Permeable-Phenotype (%) [3]: 6% | Population Mitochondria Different-Phenotype (%) [3]: 8% | Population Mitotic Cells (%) [3]: 69% | Population Normal (%) [3]: 93% | Population Pyknosed Nuclei (%) [3]: 14% | Population Tubulin-Different-Phenotype (%) [3]: 8% | Population Apoptotic (%) [4]: 33% | Population Healthy Nuclei (%) [4]: 79% | Population Hoechst High Intensity Objects (%) [4]: 3% | Population Membrane Permeable-Phenotype (%) [4]: 4% | Population Mitochondria Different-Phenotype (%) [4]: 7% | Population Mitotic Cells (%) [4]: 66% | Population Normal (%) [4]: 96% | Population Pyknosed Nuclei (%) [4]: 11% | Population Tubulin-Different-Phenotype (%) [4]: 4% | Population Apoptotic (%) [5]: 63% | Population Fragmented Nuclei (%) [5]: 10% | Population Healthy Nuclei (%) [5]: 82% | Population Hoechst High Intensity Objects (%) [5]: 4% | Population Mitochondria Different-Phenotype (%) [5]: 7% | Population Mitotic Cells (%) [5]: 36% | Population Normal (%) [5]: 95% | Population Tubulin-Different-Phenotype (%) [5]: 12% | Population Apoptotic (%) [6]: 50% | Population Fragmented Nuclei (%) [6]: 11% | Population Healthy Nuclei (%) [6]: 81% | Population Hoechst High Intensity Objects (%) [6]: 5% | Population Membrane Permeable-Phenotype (%) [6]: 2% | Population Mitochondria Different-Phenotype (%) [6]: 18% | Population Mitotic Cells (%) [6]: 50% | Population Normal (%) [6]: 94% | Population Pyknosed Nuclei (%) [6]: 6% | Population Tubulin-Different-Phenotype (%) [6]: 21% | Population Apoptotic (%) [7]: 20% | Population Fragmented Nuclei (%) [7]: 7% | Population Healthy Nuclei (%) [7]: 85% | Population Hoechst High Intensity Objects (%) [7]: 5% | Population Membrane Permeable-Phenotype (%) [7]: 5% | Population Mitochondria Different-Phenotype (%) [7]: 2% | Population Mitotic Cells (%) [7]: 80% | Population Normal (%) [7]: 94% | Population Pyknosed Nuclei (%) [7]: 6% | Population Tubulin-Different-Phenotype (%) [7]: 5% | Population Apoptotic (%) [8]: 41% | Population Healthy Nuclei (%) [8]: 81% | Population Hoechst High Intensity Objects (%) [8]: 2% | Population Membrane Permeable-Phenotype (%) [8]: 3% | Population Mitochondria Different-Phenotype (%) [8]: 5% | Population Mitotic Cells (%) [8]: 58% | Population Normal (%) [8]: 97% | Population Pyknosed Nuclei (%) [8]: 11% | Population Tubulin-Different-Phenotype (%) [8]: 4% | Population Apoptotic (%) [9]: 23% | Population Membrane Permeable-Phenotype (%) [9]: 1% | Population Mitochondria Different-Phenotype (%) [9]: 12% | Population Mitotic Cells (%) [9]: 76% | Population Tubulin-Different-Phenotype (%) [9]: 5% | Population Apoptotic (%) [10]: 42% | Population Fragmented Nuclei (%) [10]: 5% | Population Healthy Nuclei (%) [10]: 88% | Population Hoechst High Intensity Objects (%) [10]: 1% | Population Membrane Permeable-Phenotype (%) [10]: 13% | Population Mitochondria Different-Phenotype (%) [10]: 17% | Population Mitotic Cells (%) [10]: 57% | Population Normal (%) [10]: 98% | Population Pyknosed Nuclei (%) [10]: 5% | Population Tubulin-Different-Phenotype (%) [10]: 21% | Population Apoptotic (%) [11]: 46% | Population Fragmented Nuclei (%) [11]: 1% | Population Healthy Nuclei (%) [11]: 93% | Population Hoechst High Intensity Objects (%) [11]: 2% | Population Membrane Permeable-Phenotype (%) [11]: 1% | Population Mitochondria Different-Phenotype (%) [11]: 9% | Population Mitotic Cells (%) [11]: 53% | Population Normal (%) [11]: 97% | Population Tubulin-Different-Phenotype (%) [11]: 6% | Population Apoptotic (%) [12]: 27% | Population Fragmented Nuclei (%) [12]: 3% | Population Healthy Nuclei (%) [12]: 91% | Population Hoechst High Intensity Objects (%) [12]: 1% | Population Membrane Permeable-Phenotype (%) [12]: 4% | Population Mitochondria Different-Phenotype (%) [12]: 10% | Population Mitotic Cells (%) [12]: 72% | Population Normal (%) [12]: 98% | Population Pyknosed Nuclei (%) [12]: 4% | Population Tubulin-Different-Phenotype (%) [12]: 13%
